XiGFP reactiv – activators of X-chromosome reactivation in mouse fibroblasts | XiGFP mouse fibroblasts, % GFP-positive cells imaging, 3 d; cells co-treated with 5-aza-dC sensitizer; scaled so ellipticine positive control = 100% | 360,000 compounds, 0.055% hits | activation, % at 7.58 µM;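 active means mean normalized replicate activation at least 10% and every replicate at or above 10%; inconclusive means only one of the two criteria met; inactive means mean below 10% and not all replicates reach 10%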;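 further: 0% = median of on-plate neutral control wells and 100% = ellipticine 6 µM median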
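Schedule: 3 d treatment, 15 min room-temperature fixation; system: 68-5-11 XiGFP fibroblast line; buffer or medium: DMEM plus 5-aza-dC sensitizer; control set: ellipticine 6 µM positive control; compound: one concentration, pinned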
esBAF inh – SWI/SNF esBAF complex inhibition; reporter increase, % at 12.5 µM; mouse ES cells, Bmi1-luciferase knock-in reporter, 24 h; 100% = twice the neutral-well signal; AID 602393; 350,000 compounds, 2% hits; in the data active means activation above about 40%; inconclusive means no clear call, values can overlap the other calls;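 further: 0% = median of the plate's neutral control wells and 100% = double that signal; a rise in the Bmi1 reporter signal indicates esBAF inhibition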
MITF act – MITF TRPM1 promoter activation in melanoma cells | SK-MEL-5 TRPM1-promoter luciferase, 24 h; % of positive control, neutral wells = 0 | activation, % at 12.5 µM | 300,000 compounds, 0.75% hits | AID 588334;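 active means mean activation of at least 80% with every replicate also reaching 80%; inconclusive means mean reaches 80% but some replicate falls short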;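 further: 0% = neutral control wells and 100% = parthenolide positive control wells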
NSD2 inh – NSD2 (human) methyltransferase inhibition | AID 743445 | 310,000 compounds, 0.54% hits | O96028 | NSD2 peptide methylation, AlphaScreen, 120 min | inhibition, % at 12.5 µM; in the data active means inhibition above about 50%
Wnt bcat act – Wnt/beta-catenin pathway activation; Wnt/beta-catenin reporter cell assay, activator, plate reader; activation, % at 9.35 µM; 300,000 compounds, 1.2% hits; in the data active means activation above about 30%, passing the limit was not always enough; inconclusive means no clear call, values can overlap the other calls;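 further: 0% = neutral control wells and 100% = positive control wells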
CASP6 VEID inh – caspase-6 (human) enzyme inhibition. P55212. purified caspase-6, Z-VEID-R110 cleavage fluorescence. inhibition, % at 12.5 µM. 350,000 compounds, 0.53% hits. AID 686996;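 active means mean inhibition across replicates at least about 35%, with every replicate also reaching that limit, limit read from the data; inconclusive means only one of the two criteria met; inactive means neither criterion met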;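 further: 0% = median of neutral control wells and 100% = no fluorescence left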
Target sequence (P55212 24-179 limits assumed): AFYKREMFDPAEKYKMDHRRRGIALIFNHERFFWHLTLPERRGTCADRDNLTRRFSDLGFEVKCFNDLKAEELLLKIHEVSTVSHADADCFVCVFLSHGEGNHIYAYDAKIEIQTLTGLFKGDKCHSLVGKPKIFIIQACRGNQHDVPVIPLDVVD
Target sequence (P55212 194-293 limits assumed): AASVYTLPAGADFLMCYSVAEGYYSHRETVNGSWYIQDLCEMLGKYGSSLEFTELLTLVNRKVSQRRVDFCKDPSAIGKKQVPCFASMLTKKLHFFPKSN
Active calls of the source: *; ? = inconclusive; / = no result shown. This is a sample that favours compounds with a hit; in the whole collection about 3% have one here.

SMILES	XiGFP reactiv	esBAF inh	MITF act	NSD2 inh	Wnt bcat act	CASP6 VEID inh
CCN(N=O)c1ccc(C=C2C=Cc3ccccc32)cc1	0	/	97*	/	41*	1
C[C@@H]1CCCCO[C@@H](CN(C)Cc2ccc3c(c2)OCO3)[C@H](C)CN([C@@H](C)CO)C(=O)c2cc(NC(=O)NC3CCCCC3)ccc2O1	0	-1	/	/	/	-2
COc1ccc(NC(=O)n2ncc3c(C)cccc32)cc1	0	39	38	-1	39*	-2
Cc1nc(-c2ccc([N+](=O)[O-])cc2)nc2[nH]ccc(=O)c12	0	?	105*	5	37*	1
CC=Cc1ccc2n(c1=O)C[C@H]1[C@H](CO)[C@@H](C(=O)NCC3CC3)N(C(=O)C3CCOCC3)[C@@H]21 (mixture of isomers)	0	-2	/	/	/	-3
Cc1cccn2c1nc(=S)n2C(=O)c1ccco1	1	/	61	-2	72*	/
COc1c(Cl)cc(C(=O)NN)cc1Cl	0	/	14	-3	2	1
COc1ccc(C=C(C(=O)O)c2ccc(OC)cc2)cc1	0	52*	43	0	29	-3
CCc1nc2ccc(C(=O)N3CCc4ccccc4C3)cc2nc1CC	/	/	/	-1	/	/
Cc1cc(N)n2ncc(-c3ccc(Cl)cc3)c2n1	/	/	39	/	/	/
COC(=O)c1sc(NC(=O)c2ccc(C)o2)nc1C	0	/	49	0	26	1
O=C(Nc1ccc2c(c1)CN(C(=O)Nc1ccc(F)cc1)CC2)c1ccccn1	0	47*	/	-3	-3	2
COc1ccc(-c2ccc(-c3noc(-c4ccco4)n3)c(OC)n2)cc1	/	48*	54	1	4	/
CCOC(=O)C(NC(=O)c1ccc(F)cc1)(Nc1sc2c(c1C(N)=O)CCC2)C(F)(F)F (stereo not drawn)	0	/	-10	2	108*	8
CC(C)c1ccc(S(=O)(=O)N2CCN(CC(=O)c3ccc(O)c(O)c3)CC2)cc1	0	2	-10	96*	-3	57*
O=C(COc1ccccc1F)N/N=C1\CCCc2ccccc21	0	61*	71	-3	33*	-1
Cc1ccc2nc(N3C(=O)C(O)=C(C(=O)c4ccc(C)o4)C3c3ccco3)sc2c1 (stereo not drawn)	0	?	1	2	18	48*
N/C(=N\OC(=O)c1ccncc1)c1cccc([N+](=O)[O-])c1	0	54*	/	2	14	0
COc1ccc(CCN2CC(C(=O)N3CCC(OC)CC3)CCC2=O)cc1 (stereo not drawn)	0	4	7	-1	0	2
O=C(OCC(=O)N(Cc1ccccc1)Cc1ccccc1)c1cccc(O)c1	0	-1	-1	1	3	-1
CCCC(=O)Nc1ccc2c(c1)Cc1ccccc1-2	0	58*	63	-5	4	0
O=C(C[C@@H]1CC[C@H]2[C@@H](COC[C@@H](O)CN2Cc2cc(F)cc(F)c2)O1)NCc1cccc(F)c1	0	1	/	/	/	-1
COc1ccc(NC(=O)C(=S)NC2CCCCC2)cc1	0	36	69	/	39*	-2
CN1c2ccc(C3=CCCCC3)cc2[C@@H]2[C@@H](CCN2C(=O)Nc2ccc(F)cc2)[C@@H]1CO	0	-1	/	/	/	/
CCCNC(=O)C1CC(=O)N(c2ccc(OCc3ccc(F)cc3)cc2)C1 (stereo not drawn)	1	?	49	-1	10	0
SMILES	XiGFP reactiv	esBAF inh	MITF act	NSD2 inh	Wnt bcat act	CASP6 VEID inh
CO[C@@H]1CN(C)C(=O)c2ccc(NC(=O)c3ccc4c(c3)OCO4)cc2OC[C@H](C)N(CC2CC2)C[C@@H]1C	0	5	/	/	/	-2
C[C@H](CO)N1C[C@H](C)[C@@H](CN(C)C(=O)Nc2ccc(C(F)(F)F)cc2)Oc2ccc(NC(=O)Nc3ccc(F)cc3)cc2CC1=O	0	2	/	/	/	/
O=C(C1CC1)N1C[C@@H]2N[C@H](C1)C2c1ccc(-c2cccc(F)c2)cc1 (stereo partly drawn)	0	/	/	/	/	/
CC(C)NC(=O)Nc1ccc2c(c1)C(=O)N(C)[C@@H]1CC[C@H](CC(=O)Nc3ccccc3)O[C@@H]1CO2	0	-2	/	/	/	0
O=C(/C=C/Nc1ccc(F)c(Cl)c1)c1ccco1	/	/	34	0	/	/
O/C(=C\c1ccc2ccccc2n1)c1ccc(O)cc1O	0	-30	20	/	43*	-2
CCCC(=O)Nc1ccc2c(c1)C(=O)N(C)C[C@H](OC)[C@@H](C)CN(Cc1ccc(-c3ccccn3)cc1)[C@@H](C)CO2	0	112*	/	/	/	2
CCCC(=O)N1CCN(c2ccc(NC(=O)c3ccco3)cc2)CC1	/	4	5	1	3	/
